MC4R barr agon: agonists of human melanocortin 4 receptor (MC4R) beta-arrestin; activation, % at 8.9 µM; 360,000 tested, 0.98% active; AID 540308; U2OS MC4R beta-arrestin complementation, luminescence; percent of melanotan II response, DMSO zero; P32245;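 active = activation above a per-plate cutoff, the mean activation of sample wells on that plate plus 3 SD, cut at about 8% in these data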
Target sequence (P32245 whole entry, looked up): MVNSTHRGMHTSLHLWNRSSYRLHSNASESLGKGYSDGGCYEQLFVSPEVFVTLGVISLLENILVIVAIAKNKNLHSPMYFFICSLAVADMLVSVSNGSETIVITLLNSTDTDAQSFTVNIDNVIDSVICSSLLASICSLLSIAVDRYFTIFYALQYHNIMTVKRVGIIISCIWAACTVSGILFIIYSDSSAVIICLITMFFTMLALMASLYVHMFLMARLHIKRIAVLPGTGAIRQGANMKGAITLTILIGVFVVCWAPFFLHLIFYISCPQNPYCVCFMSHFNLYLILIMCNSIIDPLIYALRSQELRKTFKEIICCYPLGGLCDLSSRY
aDG glyco act: alpha-DG glycosylation activation; AID 624168; Pro5-aDG cells, alpha-DG glycosylation AlphaScreen (IIH6); 0% Pro5, 100% B10-LARGE cell signal; activation, % at 10 µM; 360,000 tested, 0.22% active;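 active = activation of at least 8% versus controls, or a plate z-score of at least 8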;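 also: Pro5 are CHO cells carrying HIG-tagged alpha-DG that lacks glycosylation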
TbMetRS inhib: Trypanosoma brucei MetRS inhibition. purified T. brucei MetRS, ATP depletion, Kinase-Glo luminescence. inhibition, % at 11.9 µM. 360,000 tested, 0.4% active;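 active = inhibition above a per-plate cutoff of the control wells' mean inhibition plus 3 SD, cut at about 5.5% in these data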
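Measured by: Kinase-Glo luciferase luminescence reporting remaining unconsumed ATP. Material: purified T. brucei MetRS enzyme. Doses: 11.9 µM compound single dose, 0.9% DMSO. Medium: HEPES buffer containing pyrophosphatase, BSA, spermine, DTT. Times: 15 min preincubation, 2 h reaction, all 25 °C. Reagent: methionine, ATP and bulk E. coli tRNA.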
TAG inh: reduces triacylglycerol accumulation in H9c2 cells. AID 651582. 230,000 tested, 0.66% active. inhibition, % at 12.5 µM. Nile Red lipid (TAG) fluorescence; cells loaded with 200 µM oleic acid;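 active = pattern-corrected inhibition of lipid staining of at least 50% with the nuclear-stain viability signal not falling by more than 50%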
MC4R antag cAMP: antagonists of human melanocortin 4 receptor (MC4R); inhibition, % at 6.5 µM; 360,000 tested, 0.48% active; MC4R-expressing cells, MTII-stimulated cAMP, LANCE TR-FRET; AID 540295;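 active = inhibition above its plate's cutoff, the mean of tested wells on that plate plus 3 SD, cut at about 29% in these data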
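Assay system: U2OS-MC4R stable cell line; Also added: Melanotan II; Technique: Eu-cAMP/anti-cAMP TR-FRET, emission 671 nm; Times: 30-min compound, 1-h challenge, 1-h detection, room temperature.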
NTR1 ag: agonists of human neurotensin receptor NTR1. P30989. NTR1-U2OS beta-arrestin-GFP spot imaging, agonist mode. activation, % at 20 µM. 330,000 tested, 0.17% active. AID 493036;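 active = activation at or above 40% of the spot to cytoplasm intensity ratio, with at least 20 cells analyzed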
Target sequence (P30989 whole entry, looked up): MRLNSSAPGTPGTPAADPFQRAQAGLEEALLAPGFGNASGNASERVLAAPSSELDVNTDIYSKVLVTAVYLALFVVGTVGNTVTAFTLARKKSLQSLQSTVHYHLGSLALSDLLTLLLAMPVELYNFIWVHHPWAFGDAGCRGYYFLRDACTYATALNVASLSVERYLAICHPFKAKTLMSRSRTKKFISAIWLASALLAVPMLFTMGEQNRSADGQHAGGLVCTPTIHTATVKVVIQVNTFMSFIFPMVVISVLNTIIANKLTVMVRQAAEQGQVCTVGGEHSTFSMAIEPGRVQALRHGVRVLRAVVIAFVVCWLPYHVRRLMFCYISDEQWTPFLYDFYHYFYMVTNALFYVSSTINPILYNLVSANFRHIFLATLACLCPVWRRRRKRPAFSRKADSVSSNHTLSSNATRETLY
Tb MetRS conf: Trypanosoma brucei MetRS inhibition confirmed | shares compounds with TbMetRS inhib | T. brucei MetRS enzyme, luminescence (ATP depletion) | inhibition, % at 11.9 µM | 1,400 tested, 93% active; in the data active = inhibition above about 7%
Jurkat tox: kills Jurkat cells in T. brucei MetRS counterscreen. shares compounds with TbMetRS inhib. inhibition, % at 8.3 µM. Jurkat cells viability, ATP luminescence. 1,400 tested, 12% active. AID 624413; in the data active = inhibition above about 15%
Tb MetRS inh FP: T. brucei MetRS inhibition, orthogonal assay; shares compounds with TbMetRS inhib; purified T. brucei MetRS, fluorescence polarization; inhibition, % at 11.9 µM; 1,400 tested, 44% active; AID 651607; in the data active = inhibition above about 17%
Of the large screens only hits and unclear results are named; the others gave an inactive call (follow-up assays come after a bar, where shown). Sampled rows, rich in hits. Any-hit rate of the full collection: about 2.4%.

CN(C)c1ccc(-c2[nH][nH]c(=O)c2NC(=O)c2ccc3ccccc3n2)cc1	TbMetRS inhib 13 (no result: MC4R barr agon, TAG inh, MC4R antag cAMP, NTR1 ag) | Tb MetRS conf inactive | Jurkat tox inactive | Tb MetRS inh FP inactive
O=C(CC(=O)Nc1cccc(Cl)c1)N/N=C\c1ccccc1	TbMetRS inhib 36 (no result: TAG inh) | Tb MetRS conf 82 | Jurkat tox inactive | Tb MetRS inh FP 51
COc1ccc(OC)c(C2C(C#N)=C(N)Oc3cc(N)ccc32)c1 (configuration not stated)	TbMetRS inhib 36 | Tb MetRS conf inactive | Jurkat tox inactive | Tb MetRS inh FP inactive
CC1(C(=O)N2CCC(CC3CC(c4ccc(Cl)cc4)=NO3)(C(=O)NCC3CCCCC3)CC2)CC1 (configuration not stated)	none
Cc1cc(C)c(O)c(-c2cc(C(=O)NCCc3ccc(S(N)(=O)=O)cc3)[nH]n2)c1	TbMetRS inhib 5.7 | Tb MetRS conf 15 | Jurkat tox inactive | Tb MetRS inh FP 17
O=C(NCCCCCCNC(=O)c1ccccc1O)c1ccccc1O	TbMetRS inhib 6.7 (no result: TAG inh) | Tb MetRS conf 13.6 | Jurkat tox inactive | Tb MetRS inh FP inactive
Cc1ccc2nc(SCC(=O)NCc3ccc(F)cc3)[nH]c2c1	TbMetRS inhib 18 (no result: TAG inh) | Tb MetRS conf 22 | Jurkat tox inactive | Tb MetRS inh FP inactive
C[C@H](CO)N1C[C@H](C)[C@@H](CN(C)C(=O)Nc2cc(F)ccc2F)Oc2ncc(-c3cccc(F)c3)cc2C1=O	none (no result: NTR1 ag)
Cc1cc(Cl)ccc1OCCCC(=O)NNC(=O)c1ccccc1O	TbMetRS inhib 6.0 | Tb MetRS conf 25 | Jurkat tox inactive | Tb MetRS inh FP 22
NS(=O)(=O)c1ccc(CCNC(=O)c2cc(-c3cc(Cl)ccc3O)n[nH]2)cc1	TbMetRS inhib 32 | Tb MetRS conf 38 | Jurkat tox inactive | Tb MetRS inh FP 36
Nc1ccc2c(c1)C(=O)C(=O)c1ccccc1-2	TbMetRS inhib 21.9 | Tb MetRS conf 15.4 | Jurkat tox 97.2 | Tb MetRS inh FP inactive
O=c1ccc2ccccc2c2ccccc12	none (no result: MC4R barr agon, TAG inh, MC4R antag cAMP, NTR1 ag)
O=C(NC1=NCCS1)c1ccccc1	none
O=C(c1cc(C2CCCCN2S(=O)(=O)Cc2ccccc2)on1)N1CCOCC1 (configuration not stated)	none (no result: NTR1 ag)
CN(Cc1ccccc1)Cc1cc(=O)oc2ccc3ccccc3c12	none (no result: MC4R barr agon, TAG inh, MC4R antag cAMP, NTR1 ag)
Cc1ccc2nc(C)c(CN3CCN(c4ccc([N+](=O)[O-])cc4Cl)CC3)n2c1	TbMetRS inhib 26 (no result: TAG inh) | Tb MetRS conf 44 | Jurkat tox 47 | Tb MetRS inh FP 25
COc1ccc(CN2CCN(Cc3c[nH]c4ccccc34)CC2CCO)c(F)c1 (configuration not stated)	TbMetRS inhib 22 | Tb MetRS conf 42 | Jurkat tox inactive | Tb MetRS inh FP inactive
Cc1ccc2c(C)c(C(=O)Nc3ccc(S(N)(=O)=O)cc3)oc2c1C	none
COc1ccccc1CN1CCc2c([nH]c3ccccc23)C1	TbMetRS inhib 16 (no result: TAG inh) | Tb MetRS conf 31 | Jurkat tox inactive | Tb MetRS inh FP inactive
Cc1ccc(S(=O)(=O)N/N=C/c2c[nH]c3ccccc23)cc1	none
O=C(CCCOc1ccc(Cl)cc1Cl)N/N=C/c1ccco1	TbMetRS inhib 17 | Tb MetRS conf 52 | Jurkat tox inactive | Tb MetRS inh FP 57
O=C(c1ccccc1)N1CCN(c2cc(Cl)nc3cc(-c4cccc(Cl)c4)nn23)CC1	none (no result: NTR1 ag)
COC(=O)[C@]12CCCCC=C1N(Cc1ccc(Cl)cc1Cl)C(=O)[C@H](CC(=O)N1CCCC1)C2	none (no result: MC4R barr agon, TAG inh, MC4R antag cAMP, NTR1 ag)
COc1ccc(NC(=O)C(c2ccccc2F)n2c(=O)c(-c3cc4ccccc4[nH]3)nc3ccccc32)cc1 (configuration not stated)	none (no result: MC4R barr agon, TAG inh, MC4R antag cAMP, NTR1 ag)
COCc1ccc(C(=O)Nc2ccc(C(=O)O)cc2)o1	none
O=C(OCCC12CC3CC(CC(C3)C1)C2)c1ccc(NCc2cc(O)ccc2O)cc1	none (no result: NTR1 ag)
CC(Sc1nnc(Nc2ccccc2F)s1)C(=O)NC1CC1 (configuration not stated)	none
CC(C)CN1C(=O)CN(S(C)(=O)=O)CC1(C)C(=O)Nc1ccc2c(c1)OCCO2 (configuration not stated)	none (no result: MC4R barr agon, TAG inh, MC4R antag cAMP, NTR1 ag)
COc1ccc(-c2sc3ccccc3c2-c2ccc(OCCN3CCCCC3)cc2)cc1	none
O=c1ccn(C2CCCCC2)c(=O)[nH]1	none (no result: TAG inh, NTR1 ag)
COc1cccc(OC)c1C(=O)Nc1cccc(S(=O)(=O)Nc2ccccc2Cl)c1	none
c1ccc(CN2CCC(CNc3ncnc4ccccc34)C2)cc1 (configuration not stated)	TbMetRS inhib 6.2 (no result: NTR1 ag) | Tb MetRS conf 28 | Jurkat tox 27 | Tb MetRS inh FP inactive
O=C(Cc1ccc(Cl)cc1)Nc1ccc(Br)cc1	TbMetRS inhib 6.1 | Tb MetRS conf 10.9 | Jurkat tox inactive | Tb MetRS inh FP inactive
C[C@H](O)[C@@H]1C(=O)N2CCc3c([nH]c4ccccc34)[C@@H]2C[C@@H]1N(C)Cc1ccc(Cl)cc1	TbMetRS inhib 86.7 (no result: NTR1 ag) | Tb MetRS conf 104.4 | Jurkat tox inactive | Tb MetRS inh FP 83.4
COc1ccc(CNC(=O)CSc2nc3ccc(C)cc3[nH]2)cc1OC	TbMetRS inhib 8.9 (no result: TAG inh) | Tb MetRS conf 21 | Jurkat tox inactive | Tb MetRS inh FP inactive
Cc1cc(Br)cc(Br)c1OCC(=O)NNC(=O)Nc1ccccc1	TbMetRS inhib 7.5 | Tb MetRS conf 45 | Jurkat tox inactive | Tb MetRS inh FP 30
COCCN(C(=O)c1csnn1)C(C(=O)NC1CCCC1)c1ccc(C)cc1 (configuration not stated)	none (no result: TAG inh)
Cc1ccc(C(=O)NCc2ccc3c(c2)OCO3)c(Cl)c1	none (no result: NTR1 ag)
CCCC[C@@H]1CC2=C(C(=O)OC(C)(C)O2)[C@@H](c2ccc(Cl)cc2)O1	none (no result: MC4R barr agon, TAG inh, MC4R antag cAMP, NTR1 ag)
CCOCCCNC(=O)c1cc2c(-c3ccc(Cl)cc3)nn(C)c2s1	none
O=C(Nc1ccc(Cl)cc1)Nc1ccccc1CC[N+](=O)[O-]	TbMetRS inhib 37 | Tb MetRS conf 66 | Jurkat tox inactive | Tb MetRS inh FP 30
COc1ccc(C(=O)NCCNc2nc3cc(C)cc(C)c3cc2C#N)c(OC)c1	none (no result: MC4R barr agon, TAG inh, MC4R antag cAMP, NTR1 ag)
COC(=O)c1sc(N)c(C(=O)OC)c1COC(=O)CCNS(=O)(=O)c1ccc(C)cc1	none (no result: TAG inh)

Assay outcomes from PubChem BioAssay.
